Measurements published in ChEMBL document CHEMBL5532752, “Integrating a quinone substructure into histone deacetylase inhibitors to cope with Alzheimer's disease and cancer” (RSC Med Chem, 2024).
pIC50: −log10 of the molar value.

How the values were obtained:
Type in all cases: functional
SH-SY5Y [1] = assay: Cytotoxicity against human SH-SY5Y cells assessed as reduction in cell viability incubated for 24 hrs by MUH reagent based spectrophotometric analysis
SH-SY5Y [2] = assay: Cytotoxicity against human SH-SY5Y cells assessed as reduction in cell viability incubated for 48 hrs by MUH reagent based spectrophotometric analysis
SH-SY5Y [3] = assay: Cytotoxicity against human SH-SY5Y cells assessed as reduction in cell viability incubated for 72 hrs by MUH reagent based spectrophotometric analysis
Method in brief: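 SH-SY5Y in DMEM/10% FBS seeded 0.75 × 10⁴ cells/well, after 24 h treated with 0.1–100 μM for 24, 48 or 72 h. Washed, incubated with MUH 0.01 mg/mL in PBS 30 min at 37 °C in the dark; fluorescence ex 330/em 450 nm, normalized to untreated cells. IC50 by nonlinear regression, log(inhibitor) vs normalized response.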

| Compound | pIC50 (SH-SY5Y [1]) | pIC50 (SH-SY5Y [2]) | pIC50 (SH-SY5Y [3]) |
| --- | --- | --- | --- |
| Nc1ccccc1NC(=O)c1ccc(CNC2=CC(=O)c3ccccc3C2=O)cc1 | 4.23 | 5.07 | 5.35 |
| O=C(CCCCCNC1=CC(=O)c2ccccc2C1=O)NO | 4.10 | 4.57 | 4.65 |
| O=C(NO)c1ccc(CNC2=CC(=O)c3ccccc3C2=O)cc1 | 4.41 | 5.06 | 5.11 |
| CC1=C(NCCCCCC(=O)NO)C(=O)c2ccccc2C1=O | 3.75 | 4.07 | 4.28 |
| CC1=C(NCc2ccc(C(=O)NO)cc2)C(=O)c2ccccc2C1=O | 4.41 | 4.70 | 4.85 |
| O=C(CS)NCCCCNC1=CC(=O)c2ccccc2C1=O | < 4.00 | < 4.00 | < 4.00 |
